# Assay outcomes from PubChem BioAssay.
# Rows were chosen to be rich in hits. Some 2.1% of all compounds tested hit in one or more screens of this group.
# zVAD death inh = L929 zVAD cell death inhibition; AID 1377; L929 zVAD necroptosis rescue, ATP luminescence, 24 h; with zVAD 60 µM; viability rescue, % at 10 µM; 220,000 tested, 0.38% active;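 active = activation, scaled between plate controls, above about 75%, limit read from the data; inactive = activation under that limit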;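 note: 0% = zVAD with DMSO and 100% = DMSO alone without zVAD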
# Runt-CBFb FRET = inhibitors of human RUNX1 Runt domain binding to CBFb; Q01196+Q13951; Cerulean-Runt/Venus-CBFb FRET ratio 530/480, 1 h; inhibition, % at 20 µM; 220,000 tested, 0.46% active; AID 1496;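 active = inhibition over about 50% at 20 µM in the single-dose screen, limit read from the data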;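 note: 0% = DMSO wells and 100% = excess unlabeled CBFb competitor control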
#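 test system = Cerulean-Runt domain fusion protein, energy donor | probe or stimulus = Venus-CBFb binding partner, 100 nM | incubation = two 1 h room-temperature incubations shielded from light | detection = fluorescence energy transfer, 422 nm excitation, 530/480 nm emission | measure = loss of energy transfer signal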
# TNF necrop inh = TNF-alpha cell death inhibition in Jurkat FADD-/- cells; Jurkat FADD-/- TNF necroptosis rescue, ATP luminescence, 24 h; 0 = TNF only, 100 = no-TNF cells; activation (protection from cell death), % at 10 µM; 220,000 tested, 0.068% active;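 active = activation, meaning protection from cell death, of at least 50% relative to plate controls; inactive = activation below 50%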;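 note: necroptosis triggered by 40 ng/mL TNF-alpha added together with compound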
# RanGTP-Impb inh = disruptors of Ran-importin-beta complex formation – biochemical, FRET, CFP-Ran, YFP-importin-beta, homogeneous, primary screen. 300,000 tested, 1.1% active. AID 2216. inhibition, % (test concentration not listed). cell-free CFP-Ran/YFP-importin-beta FRET ratio;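 active = more than half of the replicate wells show a fall in the fluorescence ratio signal beyond about 16%, limit read from the data, passing the limit was not always enough; inconclusive = exactly half of the replicate wells pass the set limit; inactive = fewer than half of replicates pass the limit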;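 note: 0% = DMSO wells and 100% = Ran loaded with GDP instead of GTP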
# Hck Nef HTS = human Hck-Nef kinase inhibition; P08631; Recombinant Hck-YEEI plus Nef, Z-Lyte FRET kinase assay; inhibition, % at 20 µM; 220,000 tested, 0.68% active; AID 463187;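 active = Hck-Nef kinase inhibition above about 50%, limit read from the data; inactive = inhibition below that limit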;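 note: 0% = DMSO with Hck plus Nef and 100% = Hck alone without Nef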
# Target sequence (P08631 whole entry, looked up): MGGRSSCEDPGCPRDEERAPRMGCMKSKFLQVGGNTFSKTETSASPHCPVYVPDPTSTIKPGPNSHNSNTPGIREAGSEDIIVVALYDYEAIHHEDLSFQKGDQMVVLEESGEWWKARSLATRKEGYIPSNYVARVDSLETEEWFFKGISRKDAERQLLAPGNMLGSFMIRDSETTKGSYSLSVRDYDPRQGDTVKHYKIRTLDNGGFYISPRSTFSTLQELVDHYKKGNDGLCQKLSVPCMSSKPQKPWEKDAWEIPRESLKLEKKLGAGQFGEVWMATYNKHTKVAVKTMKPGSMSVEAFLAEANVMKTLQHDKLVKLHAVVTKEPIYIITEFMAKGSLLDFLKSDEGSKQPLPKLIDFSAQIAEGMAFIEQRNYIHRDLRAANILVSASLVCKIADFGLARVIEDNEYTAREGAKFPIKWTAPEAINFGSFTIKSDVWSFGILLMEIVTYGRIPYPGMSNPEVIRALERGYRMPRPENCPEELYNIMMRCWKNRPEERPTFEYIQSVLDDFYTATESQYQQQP
# Runt-SMMHC FRET = Runt domain-CBFb-SMMHC interaction inhibition | Q01196+Q13951 | Cerulean-Runt/Venus-CBFb-SMMHC FRET ratio 530/480, 1 h | inhibition, % at 20 µM | 220,000 tested, 0.74% active | AID 1434;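 active = mean inhibition across duplicate retests at 20 µM reaching about 50%, limit read from the data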;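 note: 0% = DMSO wells and 100% = wells with excess untagged CBFb-SMMHC; inhibitors lower the FRET ratio by blocking Runt binding to CBFb-SMMHC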
# * = called active by the depositor; ? = inconclusive; . = no result given.
SMILES,zVAD death inh,Runt-CBFb FRET,TNF necrop inh,RanGTP-Impb inh,Hck Nef HTS,Runt-SMMHC FRET
CSC1=NCCN1C(=O)C12CC3CC(CC(C3)C1)C2,-2,0,-16,2,14,-2
Nc1ccc(C(=O)Nc2ccco2)cc1,0,-2,-3,37*,5,-1
C/C(=N/NC(=O)CNC(=O)c1ccccn1)c1cccc([N+](=O)[O-])c1,0,1,0,-1,27,-1
COc1cccc(NC(=O)CNC(=O)Cn2cnc3sc(C)c(C)c3c2=O)c1,.,.,.,-2,.,.
CN1CCN(Cc2c(O)ccc3cc(-c4ccccn4)c(=O)oc23)CC1,4,19,1,144*,16,91*
N#C/C(=C\c1c(Cl)cccc1Cl)c1nc2ccccc2o1,0,5,0,-1,6,4
CCCn1c(=N)c(S(=O)(=O)c2ccc(F)cc2)cc2c(=O)n3ccccc3nc21,.,.,.,176*,.,.
CCOC(=O)c1ccccc1NC(=O)COc1ccccc1,0,-3,1,-1,-8,1
CCN1CCc2nc(NC(=O)Cc3ccc4c(c3)OCCO4)sc2C1,1,14,0,.,2,39
COCCn1c(-c2ccco2)nc2nc3ccccc3nc21,2,8,-2,19*,120*,66*
CCN(CC)c1ccc(-c2nn3c(-c4cccnc4)nnc3s2)cc1,1,21,-17,11,32,80*
Cc1ccc(S(=O)(=O)NCc2cccnc2)cc1C(=O)N1CCCC1,.,.,.,-1,.,.
COc1ccc(C2C3=C(CCCC3=O)N(CC(=O)O)C3=C2C(=O)CCC3)cc1Cl,.,.,.,112*,.,.
Cc1cc(N)nc2nc(C(F)(F)F)nn12,0,0,0,1,13,-5
COc1cccc(NC(=O)c2cc3c(=O)n4ccccc4nc3n(CC(C)C)c2=N)c1,-1,2,-5,5,3,12
CC(C)Cc1nnc(NC(=O)c2ccncc2)s1,0,-2,-3,1,-1,2
N=C1/C(=C\c2ccc(-c3ccc(C(=O)O)cc3)o2)C(=O)N=C2SC=C(c3ccccc3)N12,2,-13,2,-5,103*,-50
O=C(CCC1N=C2c3ccccc3N=C(SCC(=O)NCC3CCCO3)N2C1=O)NCc1ccc(F)cc1 (stereo unspecified),.,.,.,-1,.,.
CCOC(=O)CC(C)(C)/C(C)=N/Nc1ccc([N+](=O)[O-])cc1[N+](=O)[O-],0,-4,0,3,-1,-2
CC(=O)Nc1ccc(S(=O)(=O)Nc2nc3ccccc3nc2Nc2ccccc2)cc1,2,3,2,-1,3,4
Cc1nn(C(=O)c2ccco2)c(C)c1Sc1ccccc1,0,53*,-4,6,-2,-2
CCN(CC)C(=O)CS(=O)(=O)CC(=O)Nc1cc(OCCOC)c(Cl)cc1Cl,1,0,0,2,5,0
CNC(=O)c1c(NC(=O)c2ccc(S(=O)(=O)N3CCCCC3C)cc2)sc2c1CCN(C)C2 (stereo unspecified),.,.,.,50*,.,.
O=[N+]([O-])c1cc(C(F)(F)F)ccc1NCC1CCCO1 (stereo unspecified),.,.,.,-6,.,.
COc1ccc(-c2nnn(CC(=O)N(CC(=O)NC3CCCC3)c3ccccc3F)n2)cc1OC,.,.,.,1,.,.
SMILES,zVAD death inh,Runt-CBFb FRET,TNF necrop inh,RanGTP-Impb inh,Hck Nef HTS,Runt-SMMHC FRET
CC(=O)NCCN=Cc1sc2ccccc2c1O,4,31,-1,31*,2,60*
CCOC(=O)c1c2n(c3ccc(O)cc13)CCCCC2,0,-2,0,22*,-7,-4
COc1cccc(CNC(=O)CCC2CCCN(C(=O)C3=CC(=O)CC(C)(C)O3)C2)c1 (stereo unspecified),1,1,0,4,2,-2
COc1ccc2c(c1)NC(c1ccc(N(C)C)cc1)c1cccn1-2 (stereo unspecified),0,21,-4,42*,19,47
CCCC(=O)Oc1ccc2c(C)cc(=O)oc2c1,0,8,2,?,77*,24
CSCC[C@H](N)C(=O)NC[C@H]1CC[C@H](C(=O)N[C@@H](Cc2ccccc2)C(=O)O)CC1,.,.,.,-2,.,.
N=c1c(S(=O)(=O)c2ccc(Cl)cc2)cc2c(=O)n3ccccc3nc2n1CCc1ccccc1,.,.,.,50*,.,.
CN1CCN(C(CNC(=O)C(=O)NC2CCCCC2)c2ccc(F)cc2)CC1 (stereo unspecified),.,.,.,2,.,.
COC(=O)c1cc(S(=O)(=O)N2CCN(C(=O)c3ccco3)CC2)cn1C,.,.,.,-1,.,.
O=C1Nc2ccc(S(=O)(=O)NCC3CCCO3)c3cccc1c23 (stereo unspecified),0,16,-1,-3,-38,22
O=C(Cn1nc(C(=O)O)c2ccccc2c1=O)Nc1ccccc1C(F)(F)F,.,.,.,-2,.,.
CCOC(=O)c1c2ccc(OCC(=O)NN)cc2n2ccccc12,0,21,-1,66*,-3,86*
Cc1cc(C)nc(N(C#N)Cc2cccc(Cl)c2)n1,0,0,-1,51*,20,-1
CCCn1c(C)cc(C(=O)CN2C(=O)c3cccc(N)c3C2=O)c1C,1,19,-1,.,0,57*
CCCCNC(=O)CN1C(=O)c2cccc(N)c2C1=O,1,20,1,-3,-9,93*
Cc1nc2nc(-c3ccc(Cl)cc3)cn2nc1C,1,61*,-1,78*,4,57*
COc1cc(/C=N/NC(=O)c2cccc([N+](=O)[O-])c2)ccc1OCc1ccccc1,0,.,-2,-2,-1,5
COc1ccc(C(=O)O)cc1S(=O)(=O)NC(C)(C)C,0,0,0,3,37,0
Cc1ccc(C(=O)NC(C#N)=C(Cl)Cl)cc1,62,1,74*,0,19,-3
CCN1CCc2c(sc(NC(=O)Cc3ccccc3)c2C(N)=O)C1,.,.,.,155*,.,.
O=[N+]([O-])c1cccc(S(=O)(=O)NCc2ccncc2)c1,.,.,.,-2,.,.
CCOC(=O)c1c([N+](=O)[O-])c(C)[nH]c(=O)c1C#N,0,0,0,5,1,-2
COc1ccc(CCn2c(=N)c(C(=O)NCC3CCCO3)cc3c(=O)n4ccccc4nc32)cc1OC (stereo unspecified),.,.,.,6,.,.
CCOC(=O)c1c(/N=C/c2cccc([N+](=O)[O-])c2O)sc2c1CCC2,2,12,1,1,5,-1
COC(=O)c1ccc(/C=N/OCC(=O)NC2CCCCCCC2)cc1,78*,2,0,-2,-10,-4
CCOC(=O)C1CCCc2c1[nH]c1c(C(N)=O)cccc21 (stereo unspecified),0,1,0,25*,-1,4
Cc1nc2c(sc3nc(N4CCOCC4)c4c(c32)CC(C)(C)OC4)c(-c2ccccc2)c1C(=O)O,0,14,-2,23*,-72,82
CC1CCN(C(=O)CSc2nc3ccccc3s2)CC1,0,3,-1,28*,-19,2
